What is called IC50 is the concentration that gives 50% inhibition. A high value points to a need for much substance. What is called solubility is the dissolved amount per volume that the medium holds.

Data set [1] concerns HT-29. In words: Drug metabolism in human HT-29 cells assessed as amount of drug metabolized for one log of cell kill at their CT10 concentration for 1 hr. The class given is ADME, cell-based. The following applies: ht-29, 1 h. The essentials: (§1)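 Stirred single-cell suspensions of anoxic HT29 cells are exposed for 3 h at a drug concentration giving roughly one log kill by 1 h. Clonogenic survival is followed, and extracellular drug is monitored by HPLC. Concentration-time data are fitted for the apparent first-order metabolic rate constant k_met, scaled to MCL cell density. CT₁₀ and M₁₀ (drug metabolized at 10% survival) are interpolated from the fitted PK/PD model.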

Data set [2] concerns HT-29. Put plainly: Drug diffusion coefficient in human HT-29 multicellular layer under 95% oxygen by liquid scintillation counting. It is filed as ADME, cell-based. In a few lines: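 Tissue diffusion coefficient D measured in HT29 multicellular layers held under 95% O₂ to suppress bioreductive metabolism. Reported as ×10⁻⁷ cm²s⁻¹.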
Data set [3] has as its system HT-29. Put plainly: Cytotoxicity against human HT-29 cells assessed as AUC-time curve providing 10% surviving fraction by clonogenic assay. It is filed as functional.
Data set [4] has as its system HT-29. Put plainly: Hypoxic cytotoxicity ratio, ratio of aerobic IC50 to anoxic IC50 for human HT-29 cells. It is filed as functional.
In data set [5] the test system is HT-29. Put plainly: Metabolic stability in human HT-29 multicellular layer assessed as apparent first-order rate constant under anoxic condition. The class given is ADME, cell-based. In a few lines: as §1
For data set [6], the system named is SiHa. Put plainly: Cytotoxicity against human SiHa cells after 4 hrs under strict hypoxic condition. It is filed as functional, cell-based.
Data set [7] in a line: Solubility at 22 degC in culture medium in presence of 5% fetal calf serum. It is filed as physicochemical. The following applies: culture medium with 5% fetal calf serum; read-out: solubility. The essentials:
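Solubility of the HCl salts is determined in culture medium containing 5% fetal calf serum at 22 °C.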

For data set [8], the system named is HT-29. Put plainly: Cytotoxicity against human HT-29 cells after 4 hrs under strict hypoxic condition. The class given is functional, cell-based.
Data set [9] concerns SiHa. In words: Hypoxic cytotoxicity ratio, ratio of aerobic IC50 to anoxic IC50 for human SiHa cells. The class given is functional.

On to `COc1ccc2c(c1)[n+]([O-])c(NCCN(C)C)n[n+]2[O-]`, for which the Activity was determined as 1635 µM in the data set with HT-29 [1], 26.1 µM·h in the data set with HT-29 [3] and 0.54 min⁻¹ in the data set with HT-29 [5]. The same compound yielded a D in the data set on HT-29 [2] of 2.3e-07 cm²/s. In the data set with HT-29 [4], the “Ratio IC50” value came out at 89.
Regarding `CCc1n[n+]([O-])c2cc3c(cc2[n+]1[O-])CC(CCN1CCOCC1)C3` (stereo not drawn), the Activity in the data set on HT-29 [1] was 984 µM; in the data set on HT-29 [3], 15.8 µM·h; in the data set on HT-29 [5] it was 0.54 min⁻¹. Also, the IC50 with SiHa [6] (Homo sapiens, SiHa, 4 h) turned out to be 1300 nM; in the data set on HT-29 [8] (Homo sapiens, HT-29, 4 h), 3600 nM. The solubility in data set [7] was over 51 mM. Moreover, the entries for the “Ratio IC50” value in the data set with SiHa [9] and with HT-29 [4] were 84 and 36, respectively.
Consider `CCc1n[n+]([O-])c2cc3c(cc2[n+]1[O-])CC(CN1CCOCC1)C3` (stereo not drawn), for which the Activity worked out at 1544 µM with HT-29 [1], 24.1 µM·h in the data set on HT-29 [3] and 0.54 min⁻¹ with HT-29 [5]. Also, the half-inhibitory concentration (IC50) in the data set with SiHa [6] (Homo sapiens, SiHa, 4 h) stood at 2400 nM; with HT-29 [8] (Homo sapiens, HT-29, 4 h), 4800 nM. The solubility in data set [7] amounted to 43 mM. Moreover, the “Ratio IC50” value in the data set with SiHa [9] is 62; with HT-29 [4] it was 31.
For the compound `CN(C)CCNc1n[n+]([O-])c2cc3c(cc2[n+]1[O-])CCO3`, the Activity with HT-29 [1] (1 h) came out at 6732 µM; with HT-29 [3] it was 18.6 µM·h; in the data set on HT-29 [5] it was 3.15 min⁻¹. In addition, the IC50 in the data set with SiHa [6] (siha) was 300 nM; in the data set on HT-29 [8] (ht-29), 2400 nM. Also, the solubility in data set [7] is over 48 mM. Also, the “Ratio IC50” value with SiHa [9] amounted to 87; in the data set with HT-29 [4], 23. The compound further showed a D in the data set on HT-29 [2] of 4.3e-07 cm²/s.
Consider `CCc1n[n+]([O-])c2cc3c(cc2[n+]1[O-])CC(CCO)C3` (stereo not drawn), for which the Activity is 2641 µM in the data set with HT-29 [1], 41.3 µM·h in the data set on HT-29 [3] and 0.54 min⁻¹ in the data set with HT-29 [5]. Also, the IC50 in the data set on SiHa [6] (Homo sapiens, SiHa, 4 h) came out at 2900 nM; with HT-29 [8] (Homo sapiens, HT-29, 4 h), 7700 nM. Moreover, in data set [7], the solubility came to 2 mM. Moreover, the “Ratio IC50” value in the data set on SiHa [9] was 86; with HT-29 [4] it was 102.
With `[O-][n+]1nc(CCCN2CCOCC2)[n+]([O-])c2cc3c(cc21)CCO3`, the figures for the Activity in the data set with HT-29 [1], with HT-29 [3] and in the data set with HT-29 [5] were 986 µM, 27.6 µM·h and 0.31 min⁻¹, respectively. For the same compound, the IC50 in the data set on SiHa [6] (Homo sapiens, SiHa, 4 h) turned out to be 5100 nM; with HT-29 [8] (Homo sapiens, HT-29, 4 h), 8900 nM. For the same compound, in [7], the solubility was 51 mM. Also, the “Ratio IC50” value with SiHa [9] came out at 43; with HT-29 [4], 25.
As for `[O-][n+]1nc(CCCN2CCOCC2)[n+]([O-])c2cc3c(cc21)CC(CO)C3` (stereo not drawn), the Activity was 2533 µM in the data set on HT-29 [1], 24.4 µM·h in the data set on HT-29 [3] and 0.9 min⁻¹ with HT-29 [5]. Further, the IC50 came to 1800 nM with SiHa [6] (Homo sapiens, SiHa, 4 h) and 2400 nM in the data set with HT-29 [8] (Homo sapiens, HT-29, 4 h). Further, the solubility in [7] was 48 mM. Besides, the “Ratio IC50” value with SiHa [9] is 206; in the data set with HT-29 [4], 121.
As to `CN(C)CCNc1n[n+]([O-])c2cc3c(cc2[n+]1[O-])CCC3`, the Activity in the data set with HT-29 [1] turned out to be 815 µM; with HT-29 [3] it was 16 µM·h; with HT-29 [5] it was 0.44 min⁻¹. Further, the IC50 amounted to 700 nM with SiHa [6] (Homo sapiens, SiHa, 4 h) and 2300 nM in the data set on HT-29 [8] (Homo sapiens, HT-29, 4 h). Also, in [7], the solubility was over 51 mM. In addition, the figures for the “Ratio IC50” value with SiHa [9] and in the data set on HT-29 [4] were 111 and 152, respectively. Besides, the D in the data set with HT-29 [2] worked out at 5.9e-07 cm²/s.
Regarding `CCCN(CCC)CCNc1n[n+]([O-])c2cc3c(cc2[n+]1[O-])CCC3`, the Activity in the data set on HT-29 [1] was found to be 3941 µM; in the data set with HT-29 [3], 31.8 µM·h; with HT-29 [5] it was 1.07 min⁻¹. In addition, the IC50 in the data set on SiHa [6] (Homo sapiens, SiHa, 4 h) was determined as 700 nM; with HT-29 [8] (Homo sapiens, HT-29, 4 h), 2500 nM. Besides, the solubility in data set [7] came to 20 mM. Moreover, the “Ratio IC50” value with SiHa [9] came to 91; in the data set on HT-29 [4], 77. In the data set with HT-29 [2], this compound yielded a D of 1.92e-06 cm²/s.
As for `[O-][n+]1nc(NCCN2CCCCC2)[n+]([O-])c2cc3c(cc21)CCC3`, the results for the Activity in the data set on HT-29 [1], with HT-29 [3] and in the data set with HT-29 [5] were 2444 µM, 15.6 µM·h and 1.25 min⁻¹, respectively. Also, the IC50 with SiHa [6] (Homo sapiens, SiHa, 4 h) amounted to 1300 nM; in the data set on HT-29 [8] (Homo sapiens, HT-29, 4 h) it was 5800 nM. Besides, the solubility in [7] was found to be 1.9 mM. The “Ratio IC50” value came out at 143 in the data set on SiHa [9] and 49 in the data set with HT-29 [4]. In the data set on HT-29 [2], the D was determined as 1.19e-06 cm²/s.
With `CN(C)CCNc1n[n+]([O-])c2c3c(ccc2[n+]1[O-])CCC3`, the Activity in the data set with HT-29 [1] was determined as 2219 µM; in the data set with HT-29 [3], 26.3 µM·h; in the data set with HT-29 [5], 0.74 min⁻¹. The IC50 with SiHa [6] (Homo sapiens, SiHa, 4 h) was 1600 nM; in the data set on HT-29 [8] (Homo sapiens, HT-29, 4 h) it was 3000 nM. Moreover, the solubility in data set [7] was over 54 mM. In addition, the results for the “Ratio IC50” value in the data set with SiHa [9] and in the data set with HT-29 [4] were 99 and 67, respectively. In addition, in the data set on HT-29 [2], the D turned out to be 8.4e-07 cm²/s.
In the case of `Nc1n[n+]([O-])c2ccccc2[n+]1[O-]` [TIRAPAZAMINE], the results for the Activity with HT-29 [1] and in the data set with HT-29 [3] were 1698 µM and 24.3 µM·h, respectively. The compound also returned a D in the data set on HT-29 [2] of 4.04e-07 cm²/s.

These data come from ChEMBL document CHEMBL1142527, “Tricyclic [1,2,4]triazine 1,4-dioxides as hypoxia selective cytotoxins” (J Med Chem, 2008).
